ChEMBL document CHEMBL2203175, “Discovery and optimization of sulfonyl acrylonitriles as selective, covalent inhibitors of protein phosphatase methylesterase-1” (J Med Chem, 2011)
Activity calls are given as the source filed them. The calls are words filed in the database; no cut-off is given here.

How the values were obtained:
[1] = biological target: Lysosomal protective protein (Homo sapiens) (UniProt P10619); assay: Inhibition of CTSA binding to FP-biotin in [12C][14N]-lysine, arginine and [13C6][15N2]-lysine, arginine labeled HEK293T cells at 20 uM after 1 hr by isotopic activity-based protein profiling-MudPIT assay; assay type: cell-based; settings: HEK-293T
Chain of Lysosomal protective protein (Homo sapiens) (P10619 29-326 limits assumed): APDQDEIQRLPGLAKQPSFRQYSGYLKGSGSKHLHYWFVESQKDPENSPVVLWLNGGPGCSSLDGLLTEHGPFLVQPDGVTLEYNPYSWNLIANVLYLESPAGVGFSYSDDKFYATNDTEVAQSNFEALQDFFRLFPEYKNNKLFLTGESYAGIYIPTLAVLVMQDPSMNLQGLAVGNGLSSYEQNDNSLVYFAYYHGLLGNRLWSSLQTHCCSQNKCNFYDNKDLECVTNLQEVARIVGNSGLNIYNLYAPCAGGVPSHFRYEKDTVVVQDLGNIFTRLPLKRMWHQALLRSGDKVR
Chain of Lysosomal protective protein (Homo sapiens) (P10619 327-480 limits assumed): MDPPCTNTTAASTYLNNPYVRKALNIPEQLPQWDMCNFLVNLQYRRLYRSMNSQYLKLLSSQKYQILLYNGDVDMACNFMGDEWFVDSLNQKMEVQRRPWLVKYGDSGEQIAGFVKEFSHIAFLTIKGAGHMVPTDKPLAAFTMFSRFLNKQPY
Method in brief: (§1)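 SILAC HEK 293T: light cells (12C14N-Lys/Arg) treated with compound, heavy cells (13C6 15N2-Lys/Arg) with DMSO, 1 h at 37 °C. Proteomes were mixed 1:1 (0.5 mg each) and labeled with FP-biotin (5 μM, 1 h, 25 °C), then streptavidin-enriched, digested on bead with trypsin, and run by MudPIT. Light/heavy ratios were normalized to a DMSO/DMSO control. Only SHs with ≥2 quantifiable peptides were kept; mean ± SEM across peptides.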

[2] = biological target: sn-1-specific diacylglycerol lipase ABHD11 (Homo sapiens) (UniProt Q8NFV4); assay: Inhibition of ABHD11 binding to FP-biotin in [12C][14N]-lysine, arginine and [13C6][15N2]-lysine, arginine labeled HEK293T cells at 20 uM after 1 hr by isotopic activity-based protein profiling-MudPIT assay; assay type: cell-based; settings: HEK-293T; method in brief: as §1
Chain of sn-1-specific diacylglycerol lipase ABHD11 (Homo sapiens) (Q8NFV4 whole entry): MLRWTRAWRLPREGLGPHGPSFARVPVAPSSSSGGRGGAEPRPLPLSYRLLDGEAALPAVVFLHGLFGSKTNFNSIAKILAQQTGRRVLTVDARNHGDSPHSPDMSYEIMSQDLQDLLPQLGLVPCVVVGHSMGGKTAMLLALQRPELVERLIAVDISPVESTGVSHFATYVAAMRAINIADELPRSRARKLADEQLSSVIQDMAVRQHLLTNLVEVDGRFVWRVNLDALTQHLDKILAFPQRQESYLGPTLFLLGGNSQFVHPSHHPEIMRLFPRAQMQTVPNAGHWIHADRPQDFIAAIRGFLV

inhibition [1]: inactive | inhibition [2]: inactive
Compound: N#C/C(=C\c1cccn1S(=O)(=O)c1cccc([N+](=O)[O-])c1)S(=O)(=O)c1ccc(F)cc1
